This is one part of a sample in which hits are shown more often than they occur.
H69AR growth 86K = blocks growth of human H69AR lung tumor cells | 85,000 compounds, 6% hits | AID 598 | viability, % at 10 µM | H69AR lung tumor viability, ATP luminescence, 72 h; stronger effect = lower value;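 active = viability at or below 40%; inactive = viability above 40%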;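 also: multidrug resistant small cell line overexpressing MRP-1 efflux transporter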
Fibroblast inh = blocks proliferation of human lung fibroblasts. LL 47 human lung fibroblast viability, ATP luminescence; stronger effect = lower value. viability, % at 10 µM. 85,000 compounds, 1.1% hits;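 active = viability at or below 50% in the single dose screen; inactive = viability above 50%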;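 also: compound exposure lasted 72 h before the ATP readout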
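Signal: luminescent ATP detection, CellTiter-Glo; assay system: LL 47 human lung fibroblasts; input: 1,150 cells/well; incubation: overnight cell rest, 72 h compound treatment at 37 °C; measure: % viability versus median cells-only luminescence; medium: IMEM growth medium with 15% fetal bovine serum; dosing: compound addition at 0.1% DMSO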
bCat KO growth = beta-catenin-lacking colon tumor cell growth suppression; HCT116 beta-catenin knockout viability, CellTiter-Glo, 60 h; stronger effect = lower value; viability, % at 10 µM; AID 818; 140,000 compounds, 1.5% hits;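 active = viability at or under a set limit, the compound median less 4 SD, cut at about 6% in these data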
HUVEC inhibit = human endothelial cell proliferation inhibition; 86,000 compounds, 1.1% hits; viability, % at 10 µM (by protocol); AID 648; HUVEC proliferation, CellTiter-Glo luminescence, 72 h; stronger effect = lower value;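 active = viability at or below 30%; inactive = viability above 30%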
HCT116 PTEN-null = growth suppressors of cells with PTEN tumor suppressor deletion; HCT116 PTEN-null viability, CellTiter-Glo, 60 h; stronger effect = lower value; viability, % at 10 µM; 140,000 compounds, 1.2% hits; AID 827;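 active = viability at or below a set limit, 4 SD under the median of all tested compounds, cut at about 3.7% in these data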;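 also: PTEN knockout HCT116 line with beta catenin targeted HCT116 as companion control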
Of the large screens only hits and unclear results are named; the others gave an inactive call.

OC(COCc1ccc(Cl)cc1)CN1CCN(CC(O)COCc2ccc(Cl)cc2)CC1 (configuration not stated)	bCat KO growth 5.5
CCC1CSC(Nc2ccc(C(=O)/C=C/c3ccc(OC)c(OC)c3)cc2)=N1 (configuration not stated)	bCat KO growth 3.0, HCT116 PTEN-null 3.4 (no result: H69AR growth 86K, Fibroblast inh, HUVEC inhibit)
O=C(c1sc2cc(F)ccc2c1Cl)N1CCN(c2ccccc2)CC1	none (no result: H69AR growth 86K, Fibroblast inh, HUVEC inhibit)
c1ccc(CCc2ccccc2-c2nc(-c3ccccn3)no2)cc1	H69AR growth 86K 33.9
[O-][n+]1onc2c1CCc1nnccc1-2	none
N#CC1=C(N)Oc2c(ccc3ccccc23)C1c1cccs1 (configuration not stated)	H69AR growth 86K 17.2, HUVEC inhibit 21.7
CC(C)(C)c1cc(C(c2cccnc2)N2CCN(CCO)CC2)cc(C(C)(C)C)c1O (configuration not stated)	H69AR growth 86K 2.2, Fibroblast inh 2.8, bCat KO growth 1.7, HUVEC inhibit 2.2, HCT116 PTEN-null 1.7
O=C(CN1CCN(S(=O)(=O)c2ccc(F)cc2)CC1)Nc1ccc2c(c1)OCCO2	none
CC(=O)N(C)c1ccc(OCC(O)Cn2c3ccc(Cl)cc3c3cc(Cl)ccc32)cc1 (configuration not stated)	bCat KO growth 2.8, HCT116 PTEN-null 1.8 (no result: H69AR growth 86K, Fibroblast inh, HUVEC inhibit)
CC(C)CCNC(=O)CO/N=C/c1ccccc1OC(F)F	none (no result: H69AR growth 86K, Fibroblast inh, HUVEC inhibit)
CCCOc1ccccc1NC(=O)/C=C/C(N)=O	H69AR growth 86K 2.1
CCC(C)n1c(=O)c(C(=O)Nc2ccccc2S(N)(=O)=O)c(O)c2ccccc21 (configuration not stated)	H69AR growth 86K 27
O=C1C(Cl)=C(N2CCCCC2)C(=O)C(Cl)=C1c1cnc(N2CCCCC2)s1	H69AR growth 86K 1.6, Fibroblast inh 19, bCat KO growth 1.1, HUVEC inhibit 14, HCT116 PTEN-null 1.5
CC(C)(C)NC(=O)Cn1c(=O)c(=O)n(Cc2ccccc2)c2ccc(Cl)cc21	none (no result: H69AR growth 86K, Fibroblast inh, HUVEC inhibit)
CC(Sc1nncs1)C(=O)Nc1ccc(Cl)cn1 (configuration not stated)	none (no result: H69AR growth 86K, Fibroblast inh, HUVEC inhibit)
Cc1cc(C)cc(C(=O)O/N=C(\N)c2ccc(Br)cc2)c1	H69AR growth 86K 34
Cc1ccc2c(c1)c1c3n2CCN(C(=O)CN2CCN(C)CC2)C3CCC1 (configuration not stated)	bCat KO growth 1.0, HUVEC inhibit 22.8, HCT116 PTEN-null 0.8
N=c1n(Cc2ccccc2)c2ccccc2n1CC(O)COc1ccccc1 (configuration not stated)	H69AR growth 86K 15, bCat KO growth 0.9, HCT116 PTEN-null 1.2
O=c1[nH][nH]c(-c2ccccc2O)c1C(C[N+](=O)[O-])c1cccc(Cl)c1 (configuration not stated)	bCat KO growth 5.9 (no result: H69AR growth 86K, Fibroblast inh, HUVEC inhibit)
Cc1c(C(=O)NC2CC2)oc2ccc(S(=O)(=O)N3CCCCCC3)cc12	none
O=C(OCn1ncc(Cl)c(Cl)c1=O)c1ccccc1Cl	bCat KO growth 3.9 (no result: H69AR growth 86K, Fibroblast inh, HUVEC inhibit)
O=C(CN1CCN(S(=O)(=O)c2ccc(F)cc2)CC1)Nc1ccc2c(c1)OCO2	Fibroblast inh 48
COc1ccc(-c2cc(C(=O)Nc3cc(C)nn3-c3ccccc3)no2)cc1	none
O=C1C=CC(=O)N1c1ccc(OC(F)F)cc1	none (no result: H69AR growth 86K, Fibroblast inh, HUVEC inhibit)
O=C(CCc1nc(-c2ccccc2F)no1)Nc1ccc(Oc2ccccc2)cc1	H69AR growth 86K 29.5
C=CCn1c(COc2ccccc2F)nnc1SCCN1C(=O)c2ccccc2C1=O	none (no result: H69AR growth 86K, Fibroblast inh, HUVEC inhibit)
Cc1ccc(S(=O)(=O)Nc2ccnc3ccccc23)cc1	none
c1ccc2c(CCNc3ncnc4nc[nH]c34)c[nH]c2c1	H69AR growth 86K 20
CC(=O)N(Cc1ccc2c(c1)OCO2)C1CC(=O)N(CCc2ccccc2)C1=O (configuration not stated)	none
Cc1ccc(-c2nn(CC(=O)NCc3ccco3)c(=O)c3ccccc23)cc1	H69AR growth 86K 21.9, bCat KO growth 5.2
CN1CCN(c2ccc(NC(=O)Cc3ccccc3)cc2)CC1	none
Cc1[nH]n(-c2ccc([N+](=O)[O-])cc2)c(=O)c1C=NCCc1c(C)[nH]c2ccccc12	none (no result: H69AR growth 86K, Fibroblast inh, HUVEC inhibit)
CCOC(=O)Nc1ccc2c(c1)Nc1ccccc1S2	none
COc1ccc(-c2cc(-c3ccccc3O)[nH]n2)cc1OC	none
COc1cc2c(-c3ccc(O)cc3)nc3c(c(C)nn3-c3ccccc3)c2cc1OC	bCat KO growth 1.0, HCT116 PTEN-null 1.2 (no result: H69AR growth 86K, Fibroblast inh, HUVEC inhibit)
COc1ccc(CN(C(=O)CO/N=C/c2ccccc2)c2ccccc2C(=O)O)cc1	none (no result: H69AR growth 86K, Fibroblast inh, HUVEC inhibit)
O=C(c1ccc(Cn2cc(Cl)cn2)cc1)N1CCN(c2ccccc2)CC1	none
Cc1ccc(N(CC(=O)NCCc2ccc(F)cc2)S(=O)(=O)c2ccc(Cl)c([N+](=O)[O-])c2)c(C)c1	bCat KO growth 1.5, HCT116 PTEN-null 1.4 (no result: H69AR growth 86K, Fibroblast inh, HUVEC inhibit)
Cc1cc(C)c(O)c(-c2cc(C(=O)NCc3ccccc3)[nH]n2)c1	none
OC1(c2cccc(C(F)(F)F)c2)CCN(c2ncnc3c2[nH]c2ccc(F)cc23)CC1	H69AR growth 86K 2.4, HUVEC inhibit 6.4, HCT116 PTEN-null 2.6
CC(C)(C)c1cccc(/C=N/O)c1O	none (no result: HCT116 PTEN-null)
CN(C)c1ncc(C2=C(Cl)C(=O)C(N3CCCC3)=C(Cl)C2=O)s1	bCat KO growth 1.4, HUVEC inhibit 23, HCT116 PTEN-null 1.6
CCCCCC(=O)NC(=S)Nc1ccc(N2CCOCC2)cc1	none (no result: H69AR growth 86K, Fibroblast inh, HUVEC inhibit)
CCOC(=O)CC1=C(C(=O)OCC)C(c2ccc(C)o2)C(C#N)=C(N)O1 (configuration not stated)	none
CC(=O)N(C)C1=C(N2CCOCC2)C(=O)c2ccccc2C1=O	bCat KO growth 0.7, HCT116 PTEN-null 0.8 (no result: H69AR growth 86K, Fibroblast inh, HUVEC inhibit)
CCOC(=O)Cc1csc(NC(=O)c2c(O)c3ccccc3n(CC(C)C)c2=O)n1	H69AR growth 86K 17
COc1cc(/C=C2\CCc3ccccc3C2=O)cc(OC)c1OC	bCat KO growth 2.0, HCT116 PTEN-null 1.7 (no result: H69AR growth 86K, Fibroblast inh, HUVEC inhibit)
Cc1cc(NC(=O)CCNS(=O)(=O)c2cc(Br)cnc2N)ccc1Br	H69AR growth 86K 31.1
Cc1n[nH]c(C)c1N1C(=O)c2cccc3c(Br)ccc(c23)C1=O	bCat KO growth 4.8
COc1ccccc1NC(=O)COc1ccc(/C=N/NC(=O)CSCc2ccc(Cl)cc2)cc1	bCat KO growth 3.2, HCT116 PTEN-null 2.2 (no result: H69AR growth 86K, Fibroblast inh, HUVEC inhibit)
Cc1ccc(C(=O)O/N=C(\N)c2cccnc2)cc1[N+](=O)[O-]	none (no result: H69AR growth 86K, Fibroblast inh, HUVEC inhibit)
CC1CCN(S(=O)(=O)c2ccc(Cl)cc2)CC1	none
COc1ccc(C2C(C(=O)c3ccccc3)=C(C)Nc3nc4ccccc4n32)cc1OC (configuration not stated)	none (no result: H69AR growth 86K, Fibroblast inh, HUVEC inhibit)
COc1cc(-c2nnc(COc3ccc4cc(Br)ccc4c3)o2)cc(OC)c1OC	H69AR growth 86K 23.8 (no result: Fibroblast inh)
COc1ccccc1-n1cnc2cc(NC(=O)c3ccco3)ccc21	H69AR growth 86K 22
Cn1c(-c2cc(Br)ccc2O)n[nH]c1=S	none
CC(C)NCC(O)Cn1c2c(c3ccccc31)CCc1c-2cnn1-c1ccccc1 (configuration not stated)	bCat KO growth 1.5, HCT116 PTEN-null 2.0 (no result: H69AR growth 86K, Fibroblast inh, HUVEC inhibit)
CC(C)(C)c1ccc(C(O)CCCN2CCC(C(O)(c3ccccc3)c3ccccc3)CC2)cc1 (configuration not stated)	H69AR growth 86K 0.8, Fibroblast inh 2.6, bCat KO growth 0.7, HUVEC inhibit 2.4, HCT116 PTEN-null 0.8
Cc1c(Cl)ccc(S(=O)(=O)N2CCN=C2c2ccccc2)c1Cl	none (no result: H69AR growth 86K, Fibroblast inh, HUVEC inhibit)

Source: PubChem BioAssay (SRMLSC)
